The list is not random: actives were taken first. Their share in the collection is about 1.6%.
PKA-R1A act = PKA-R1A complex activation | P00514+P68181 | PKA-R1A dissociation, Cy5-IP20 fluorescence polarization; scaled: DMSO 0%, 113 µM cGMP 100% | activation, % at 11.4 µM | actives 0.083% (n = 340,000);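 active = percent activation above the mean of all tested compounds plus 3 SD, cut at about 19% in these data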;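 also: higher means more PKAc released from R1A so a rise in polarization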
NR2E3 ag-1 = NR2E3 (human) agonism; actives 0.12% (n = 320,000); AID 2300; GST-NR2E3/biotin-RetCOR TR-FRET, 1536-well; inhibition of corepressor binding, % at 4.78 µM;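 active = percent inhibition above the cutoff of mean plus 3 SD of all tested compounds, set per screening campaign, cut at about 20% in these data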
Target sequence (Q9Y5X4 whole entry, looked up): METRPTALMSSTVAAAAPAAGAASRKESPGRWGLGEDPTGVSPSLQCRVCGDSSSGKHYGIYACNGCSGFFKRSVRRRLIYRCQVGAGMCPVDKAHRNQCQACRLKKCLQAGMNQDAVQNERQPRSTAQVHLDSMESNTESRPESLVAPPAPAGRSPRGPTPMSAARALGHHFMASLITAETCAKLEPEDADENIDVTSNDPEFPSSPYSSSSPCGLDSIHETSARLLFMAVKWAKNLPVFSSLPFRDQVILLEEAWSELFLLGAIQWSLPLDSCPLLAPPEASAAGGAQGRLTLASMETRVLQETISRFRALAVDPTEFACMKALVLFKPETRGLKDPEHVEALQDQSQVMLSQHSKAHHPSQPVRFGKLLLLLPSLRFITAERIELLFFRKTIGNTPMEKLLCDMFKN
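system = GST-tagged NR2E3 plus biotinylated RetCOR corepressor | input = 1.35 nM GST-NR2E3 | also added = 7 nM biotin-RetCOR | schedule = 5 h incubation at 4 °C | measured by = TR-FRET with europium anti-GST and streptavidin-D2, 340 nm excitation | read-out = percent loss of FRET ratio relative to control wells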
PG9 binder = binds the HIV-1 gp120 antibody PG9 | inhibition, % at 6.7 µM | actives 0.43% (n = 360,000) | TR-FRET gp120-PG9 antibody binding | AID 624416; in the data active = inhibition above about 8.5%
PKA-R2B activ = activators of human PKA-R2B complex | actives 0.079% (n = 340,000) | PKA-R2B holoenzyme dissociation, Cy5-IP20 fluorescence polarization; R2B truncated from residue 108, S112A mutant; 0% DMSO only, 100% 113 µM cGMP | activation, % at 11.4 µM | P22694+P31323;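 active = activation above a cutoff set at the mean over all compounds plus 3 SD, cut at about 18% in these data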;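 also: higher means more holoenzyme dissociation and a rise in polarization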
Rev-erbA mod = modulates human Rev-erb alpha binding to DNA; P20393; Rev-erbα–FITC-DNA binding, fluorescence polarization, 90 min; activity, % at 10 µM; actives 0.79% (n = 370,000); AID 1259318;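 active = activity above about 14%, limit read from the data; passing the limit was not always enough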
NR2E3 ag-2 = human photoreceptor-specific nuclear receptor agonism | CHO-S Gal4-NCOR/VP16-NR2E3 two-hybrid, luciferase | inhibition of corepressor binding, % at 3.98 µM | actives 0.35% (n = 360,000) | Q9Y5X4 | AID 602229;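 active = inhibition above the mean of all tested compounds plus 3 SD, cut at about 70% in these data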;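 also: higher means lower luciferase signal from less NR2E3 corepressor binding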
NR2E3 ag confirm = confirmation of human NR2E3 agonists | actives 51% (n = 2,300) | shares compounds with NR2E3 ag-2 | AID 624378 | CHO-S mammalian two-hybrid NR2E3-NCOR, luciferase luminescence | inhibition, % at 3.98 µM;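 active = average inhibition above a cutoff equal to the mean inhibition of all tested compounds plus one SD, cut at about 70% in these data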
VP16 counter = GAL4-VP16 reporter inhibition in NR2E3 agonist counterscreen; shares compounds with NR2E3 ag-2; inhibition, % at 3.98 µM; actives 29% (n = 2,300); AID 624379; CHO-S GAL4-VP16 luciferase reporter, luminescence;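 active = mean inhibition above a cutoff equal to the average over all tested compounds plus one standard deviation, cut at about 70% in these data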;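 also: luciferase from a UAS reporter driven by GAL4-VP16 transactivation; higher means less reporter light so more repression of VP16 activity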
Of the large screens only hits and unclear results are named; the others gave an inactive call (follow-up assays come after a bar, where shown).

CCOc1cc(C)c(S(=O)(=O)Nc2ccc3cn[nH]c3c2)cc1C	NR2E3 ag-2 90.6 (no result: PG9 binder, Rev-erbA mod) | NR2E3 ag confirm 85.7 | VP16 counter inactive
Cc1ccc(NC2=C/C(=N/S(=O)(=O)c3cccs3)c3ccccc3C2=O)cc1C	none
Cc1cccc(C)c1NS(=O)(=O)c1ccc(-c2cnc(C3CC3)o2)cc1	NR2E3 ag-2 70.2 | NR2E3 ag confirm inactive | VP16 counter inactive
COc1cc2cc(C(=O)Nc3ccc4c(c3)OCCO4)[nH]c2cc1OC	none | NR2E3 ag confirm inactive | VP16 counter inactive
COC(=O)[C@]12C[C@H](CC(=O)N3CCCCC3)C(=O)N(CCC3=CCCCC3)C1=C[C@H](C1CCCC1)O[C@@H]2C	none (no result: PKA-R1A act, NR2E3 ag-1, PG9 binder, PKA-R2B activ, NR2E3 ag-2)
Cc1cc(NS(=O)(=O)c2ccc(NC(=O)CSc3nnc(-c4ccncc4)n3Cc3ccco3)cc2)nc(C)n1	none (no result: PKA-R1A act, NR2E3 ag-1, PG9 binder, PKA-R2B activ, NR2E3 ag-2)
CCCCCCC(=O)O[C@H]1CC[C@H]2[C@@H]3CCc4cc(O)ccc4[C@H]3CC[C@]12C	none (no result: PKA-R1A act, NR2E3 ag-1, PG9 binder, PKA-R2B activ, NR2E3 ag-2)
CC(C)NS(=O)(=O)c1ccc(OCC(=O)N2CCCC2)cc1	none
OC[C@@H]1CN(Cc2ccc(-c3ccccc3)cc2)C[C@H](n2cnc3c(NCc4ccco4)ncnc32)O1	none (no result: PKA-R1A act, NR2E3 ag-1, PKA-R2B activ) | NR2E3 ag confirm 75 | VP16 counter inactive
Cc1ccc(Cl)cc1N1CCN(C(=O)COc2ccc(S(=O)(=O)NC(C)C)cc2)CC1	none | NR2E3 ag confirm inactive | VP16 counter inactive
O=C(Nc1ccc(OC(F)(F)F)cc1)Nc1cccc([N+](=O)[O-])c1	NR2E3 ag-2 93.7 | NR2E3 ag confirm 99.3 | VP16 counter 87.9
COc1ccc(S(=O)(=O)/N=C2\C=C(Nc3ccc(O)cc3)C(=O)c3ccccc32)cc1	NR2E3 ag-2 114 | NR2E3 ag confirm 99 | VP16 counter 100
Nc1nnc(CCS(=O)(=O)c2cc(Cl)ccc2Cl)s1	none
Cc1ccc(C(=O)Nc2nc(-c3ccccn3)cs2)s1	none | NR2E3 ag confirm inactive | VP16 counter inactive
CC1CN(C(=O)/C=C/c2cccc([N+](=O)[O-])c2)CC(C)O1 (configuration not stated)	none
CN(c1ccccc1)S(=O)(=O)c1cccc(NC(=O)c2ccncc2)c1	none | NR2E3 ag confirm inactive | VP16 counter inactive
COc1cccc2c1C(=O)c1c(O)c3c(c(O)c1C2=O)CC(O)(C(=O)CO)CC3OC1CC(N(C)C)C(O)C(C)O1 (configuration not stated)	NR2E3 ag-2 101 (no result: NR2E3 ag-1) | NR2E3 ag confirm 99 | VP16 counter 94
O=C(Nc1ccc(OC(F)F)cc1)Nc1cccc(C(F)(F)F)c1	none | NR2E3 ag confirm inactive | VP16 counter inactive
Cc1nc2ccc(NC(=O)c3cc(S(=O)(=O)N(C)c4ccccc4)ccc3Cl)cc2s1	NR2E3 ag-2 80.0 | NR2E3 ag confirm 91.0 | VP16 counter 80.4
Cc1cccnc1Nc1nc(-c2ccccn2)cs1	NR2E3 ag-2 77.2 | NR2E3 ag confirm 99.8 | VP16 counter inactive
COc1ccc(CNS(=O)(=O)c2ccc3c(c2)CCN3C(=O)C2CC2)cc1	none | NR2E3 ag confirm inactive | VP16 counter inactive
O=c1[nH]cnc2c1ncn2C1O[C@H](CO)[C@@H](O)[C@H]1O (some centres not stated)	none (no result: PKA-R1A act, NR2E3 ag-1, PG9 binder, PKA-R2B activ, NR2E3 ag-2)
c1cc2c(cc1-c1cnc3n1CCC3)OCCO2	none | NR2E3 ag confirm inactive | VP16 counter inactive
O=C(CSc1nnc(-c2cccs2)o1)c1cccc([N+](=O)[O-])c1	none (no result: PKA-R1A act, NR2E3 ag-1, PG9 binder, PKA-R2B activ, NR2E3 ag-2)

Screening results (PubChem BioAssay)
